We go through 9 compounds from ChEMBL document CHEMBL1154282, “Identification of antiadipogenic constituents of the rhizomes of Anemarrhena asphodeloides” (J Nat Prod, 2009).

A value given as a limit tells only on which side of the number the result lay.

For the assay, the system named is 3T3-L1. As to the kind of experiment: Antiadipogenic activity against mouse 3T3L1 cells assessed as inhibition of differentiation after 7 days by oil-red O staining. Particulars: 3T3-L1, 168 h. The assay is classed as functional, cell-based. Put shortly:
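Mouse 3T3-L1 preadipocytes grown to confluence for 48 h, then induced (day 0) in DMEM with 10% FBS, insulin 5 µg/mL, 10 µM rosiglitazone, 1 µM dexamethasone; after 48 h switched to 10% FBS/DMEM + 5 µg/mL insulin, then 10% FBS/DMEM every other day. Compounds added day 0, refreshed every 2 days. Day 7: PBS wash, 10% formalin 10 min, Oil-red O 1 h RT, dye eluted in isopropanol, A500; IC50 derived.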
As a reminder, the IC50 is the point on the concentration scale where inhibition reaches its midpoint. As to `COc1ccc(CCCc2ccc(O)cc2)c(O)c1` [BROUSSONIN A], the half-inhibitory concentration (IC50) came out at 74.5 µM. The result for `Cc1c(O)cc2c(c1O)C(=O)/C(=C/c1ccc(O)cc1)CO2` reads more than 100 µM; that for `O=C1/C(=C/c2ccc(O)cc2)COc2cc(O)cc(O)c21`, more than 100 µM; that for `C=C[C@H](/C=C\c1ccc(OC)cc1)c1ccc(O)cc1`, 45.9 µM. `COc1cc(O)ccc1C(=O)/C=C/c1ccc(O)cc1`: the 50% inhibitory concentration (IC50) was determined as 41.8 µM. The result for `O=C(C#Cc1ccc(O)cc1)c1ccc(O)cc1` [ANEMARCHALCONYN] reads 5.3 µM; that for `Oc1ccc(/C=C/c2cc(O)cc(O)c2)cc1` [RESVERATROL], 31.4 µM; that for `C=C[C@H](/C=C\c1ccc(O)cc1)c1ccc(O)cc1` [NYASOL], more than 100 µM. On to `O=C(/C=C/c1ccc(O)cc1)c1ccc(O)cc1O` [ISOLIQUIRITIGENIN], for which the IC50 stood at 96.4 µM.
